ChEMBL document CHEMBL4184148 (Bioorg Med Chem Lett, 2017)

Tests used:
[1] = target: Death-associated protein kinase 3 (Homo sapiens) (UniProt O43293); test: Binding affinity to wild-type human partial length DAPK3 (M1 to A277 residues) expressed in Escherichia coli BL21 at 1 uM by Kinomescan method relative to control
[2] = target: Serine/threonine-protein kinase LATS2 (Homo sapiens) (UniProt Q9NRM7); test: Binding affinity to wild-type human partial length LATS2 (Q641 to V1088 residues) expressed in HEK293 cells at 1 uM by Kinomescan method relative to control; format: cell-based
[3] = target: Maternal embryonic leucine zipper kinase (Homo sapiens) (UniProt Q14680); test: Binding affinity to wild-type human full length MELK (M1 to V651 residues) expressed in Escherichia coli BL21 at 1 uM by Kinomescan method relative to control
Summary of the method: (§1)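 Run as one kinome-wide competition binding panel with each compound at a single fixed concentration. Results were plotted as a kinome-wide selectivity map.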

[4] = test system: Phosphatidylinositol 4,5-bisphosphate 3-kinase catalytic subunit alpha isoform (Homo sapiens), P42336 [E545A]; test: Binding affinity to human partial length PIK3CA E545A mutant (R108 to N1068 residues) expressed in HEK293 cells at 1 uM by Kinomescan method relative to control; format: cell-based
[5] = target: Mitogen-activated protein kinase 12 (Homo sapiens) (UniProt P53778); test: Binding affinity to wild-type human full length p38-gamma (M1 to L367 residues) expressed in HEK293 cells at 1 uM by Kinomescan method relative to control; format: cell-based
Summary of the method: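 Kinome-wide competition binding panel run by an outside provider, with each compound tested at a single concentration. Activity is read against the kinase panel.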

[6] = test system: Tyrosine-protein kinase ABL1 (Homo sapiens), P00519 [Y253F]; test: Binding affinity to human phosphorylated ABL1 Y253F mutant (S229 to K512 residues) expressed in HEK293 cells at 1 uM by Kinomescan method relative to control; format: cell-based
[7] = target: Peripheral plasma membrane protein CASK (Homo sapiens) (UniProt O14936); test: Binding affinity to wild-type human partial length CASK (M1 to H315 residues) expressed in HEK293 cells at 1 uM by Kinomescan method relative to control; format: cell-based
[8] = target: Tyrosine-protein kinase Lck (Homo sapiens) (UniProt P06239); test: Binding affinity to wild-type human partial length LCK (R207 to P509 residues) expressed in Escherichia coli BL21 at 1 uM by Kinomescan method relative to control
[9] = test system: Tyrosine-protein kinase ABL1 (Homo sapiens), P00519 [T315I]; test: Binding affinity to human non-phosphorylated ABL1 T315I mutant (S229 to K512 residues) expressed in HEK293 cells at 1 uM by Kinomescan method relative to control; format: cell-based
[10] = target: Death-associated protein kinase 1 (Homo sapiens) (UniProt P53355); test: Binding affinity to wild-type human partial length DAPK1 (M1 to F296 residues) expressed in Escherichia coli BL21 at 1 uM by Kinomescan method relative to control
[11] = target: Dual specificity tyrosine-phosphorylation-regulated kinase 1B (Homo sapiens) (UniProt Q9Y463); test: Binding affinity to wild-type human full length DYRK1B (M1 to S629 residues) expressed in Escherichia coli BL21 at 1 uM by Kinomescan method relative to control; summary of the method: as §1
[12] = target: Phosphatidylinositol 3-kinase catalytic subunit type 3 (Homo sapiens) (UniProt Q8NEB9); test: Binding affinity to wild-type human partial length VPS34 (S282 to H879 residues) expressed in HEK293 cells at 1 uM by Kinomescan method relative to control; format: cell-based
[13] = target: Serine/threonine-protein kinase Nek9 (Homo sapiens) (UniProt Q8TD19); test: Binding affinity to wild-type human partial length NEK9 (P32 to R328 residues) expressed in Escherichia coli BL21 at 1 uM by Kinomescan method relative to control
[14] = target: Tyrosine-protein kinase ABL1 (Homo sapiens) (UniProt P00519); test: Binding affinity to wild-type human non-phosphorylated ABL1 (S229 to K512 residues) expressed in HEK293 cells at 1 uM by Kinomescan method relative to control; format: cell-based
[15] = target: Cyclin-dependent kinase-like 1 (Homo sapiens) (UniProt Q00532); test: Binding affinity to wild-type human full length CDKL1 (M1 to I358 residues) expressed in HEK293 cells at 1 uM by Kinomescan method relative to control; format: cell-based; summary of the method: as §1
[16] = target: NT-3 growth factor receptor (Homo sapiens) (UniProt Q16288); test: Binding affinity to wild-type human partial length TRKC (Q531 to G825 residues) expressed in HEK293 cells at 1 uM by Kinomescan method relative to control; format: cell-based
[17] = target: Ribosomal protein S6 kinase alpha-1 (Homo sapiens) (UniProt Q15418); test: Binding affinity to wild-type human partial length N-terminal RSK1 Kinase domain 1 (M1 to E388 residues) expressed in Escherichia coli BL21 at 1 uM by Kinomescan method relative to control
[18] = target: Mitogen-activated protein kinase kinase kinase 20 (Homo sapiens) (UniProt Q9NYL2); test: Binding affinity to wild-type human partial length ZAK (M1 to L331 residues) expressed in Escherichia coli BL21 at 1 uM by Kinomescan method relative to control
[19] = target: Serine/threonine-protein kinase WNK3 (Homo sapiens) (UniProt Q9BYP7); test: Binding affinity to wild-type human partial length WNK3 (M1 to D434 residues) expressed in HEK293 cells at 1 uM by Kinomescan method relative to control; format: cell-based
[20] = target: Serine/threonine-protein kinase PAK 1 (Homo sapiens) (UniProt Q13153); test: Binding affinity to wild-type human partial length PAK1 (S149 to H545 residues) expressed in Escherichia coli BL21 at 1 uM by Kinomescan method relative to control
[21] = target: Ephrin type-A receptor 7 (Homo sapiens) (UniProt Q15375); test: Binding affinity to wild-type human partial length EPHA7 (Y608 to S912 residues) expressed in Escherichia coli BL21 at 1 uM by Kinomescan method relative to control
[22] = target: Tyrosine-protein kinase receptor UFO (Homo sapiens) (UniProt P30530); test: Binding affinity to wild-type human partial length AXL (R497 to Y821 residues) expressed in Escherichia coli BL21 at 1 uM by Kinomescan method relative to control
[23] = target: Ephrin type-A receptor 8 (Homo sapiens) (UniProt P29322); test: Binding affinity to wild-type human partial length EPHA8 (Q608 to C920 residues) expressed in Escherichia coli BL21 at 1 uM by Kinomescan method relative to control
[24] = target: Cyclin-dependent kinase 8 (Homo sapiens) (UniProt P49336); test: Binding affinity to wild-type human partial length CDK8 (M1 to T360 residues) expressed in Escherichia coli BL21 at 1 uM by Kinomescan method relative to control
[25] = target: Calcium-dependent protein kinase 1 (Plasmodium falciparum) (UniProt P62344); test: Binding affinity to wild-type Plasmodium falciparum full length CDPK1 (M1 to S524 residues) expressed in HEK293 cells at 1 uM by Kinomescan method relative to control; format: cell-based
Chain of Calcium-dependent protein kinase 1 (Plasmodium falciparum) (P62344 2-524 limits assumed): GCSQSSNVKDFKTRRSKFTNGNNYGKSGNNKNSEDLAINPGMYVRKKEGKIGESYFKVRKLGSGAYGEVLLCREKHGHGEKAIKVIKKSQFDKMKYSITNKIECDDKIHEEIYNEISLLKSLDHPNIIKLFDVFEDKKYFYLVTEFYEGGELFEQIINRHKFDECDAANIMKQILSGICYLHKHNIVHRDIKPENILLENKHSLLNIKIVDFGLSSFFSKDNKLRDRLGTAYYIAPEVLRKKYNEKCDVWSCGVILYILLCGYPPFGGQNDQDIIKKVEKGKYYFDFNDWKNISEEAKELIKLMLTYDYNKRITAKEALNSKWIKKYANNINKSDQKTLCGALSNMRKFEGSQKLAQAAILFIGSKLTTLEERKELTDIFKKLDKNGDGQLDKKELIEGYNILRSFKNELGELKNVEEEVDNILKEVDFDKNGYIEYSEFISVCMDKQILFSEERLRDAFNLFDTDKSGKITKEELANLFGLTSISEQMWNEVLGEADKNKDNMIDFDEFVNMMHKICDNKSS

Chain of Tyrosine-protein kinase receptor UFO (Homo sapiens) (P30530 whole entry, the tested form may be a part): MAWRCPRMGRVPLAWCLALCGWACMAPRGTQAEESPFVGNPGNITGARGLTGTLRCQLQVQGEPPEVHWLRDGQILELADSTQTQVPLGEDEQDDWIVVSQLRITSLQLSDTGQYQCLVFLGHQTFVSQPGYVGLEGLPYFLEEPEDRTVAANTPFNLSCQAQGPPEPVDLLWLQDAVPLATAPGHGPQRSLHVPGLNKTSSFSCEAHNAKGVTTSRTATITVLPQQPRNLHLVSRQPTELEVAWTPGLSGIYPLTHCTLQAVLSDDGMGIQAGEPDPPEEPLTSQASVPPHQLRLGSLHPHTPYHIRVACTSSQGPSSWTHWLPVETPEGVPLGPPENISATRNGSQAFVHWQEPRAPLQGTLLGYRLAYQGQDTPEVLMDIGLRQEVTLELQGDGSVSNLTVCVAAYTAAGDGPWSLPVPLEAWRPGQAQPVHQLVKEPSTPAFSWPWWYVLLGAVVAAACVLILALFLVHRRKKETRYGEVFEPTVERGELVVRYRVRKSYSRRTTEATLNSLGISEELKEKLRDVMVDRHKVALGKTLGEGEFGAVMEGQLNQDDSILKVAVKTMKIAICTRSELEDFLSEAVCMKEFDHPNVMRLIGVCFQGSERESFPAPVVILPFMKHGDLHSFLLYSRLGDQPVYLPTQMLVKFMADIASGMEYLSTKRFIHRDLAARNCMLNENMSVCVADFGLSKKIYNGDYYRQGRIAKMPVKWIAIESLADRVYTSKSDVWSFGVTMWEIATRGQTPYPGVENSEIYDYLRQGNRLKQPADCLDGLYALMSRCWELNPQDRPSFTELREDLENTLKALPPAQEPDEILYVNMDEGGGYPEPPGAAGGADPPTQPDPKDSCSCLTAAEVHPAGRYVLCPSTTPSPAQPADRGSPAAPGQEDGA
Chain of Maternal embryonic leucine zipper kinase (Homo sapiens) (Q14680 whole entry, looked up, the tested form may be a part): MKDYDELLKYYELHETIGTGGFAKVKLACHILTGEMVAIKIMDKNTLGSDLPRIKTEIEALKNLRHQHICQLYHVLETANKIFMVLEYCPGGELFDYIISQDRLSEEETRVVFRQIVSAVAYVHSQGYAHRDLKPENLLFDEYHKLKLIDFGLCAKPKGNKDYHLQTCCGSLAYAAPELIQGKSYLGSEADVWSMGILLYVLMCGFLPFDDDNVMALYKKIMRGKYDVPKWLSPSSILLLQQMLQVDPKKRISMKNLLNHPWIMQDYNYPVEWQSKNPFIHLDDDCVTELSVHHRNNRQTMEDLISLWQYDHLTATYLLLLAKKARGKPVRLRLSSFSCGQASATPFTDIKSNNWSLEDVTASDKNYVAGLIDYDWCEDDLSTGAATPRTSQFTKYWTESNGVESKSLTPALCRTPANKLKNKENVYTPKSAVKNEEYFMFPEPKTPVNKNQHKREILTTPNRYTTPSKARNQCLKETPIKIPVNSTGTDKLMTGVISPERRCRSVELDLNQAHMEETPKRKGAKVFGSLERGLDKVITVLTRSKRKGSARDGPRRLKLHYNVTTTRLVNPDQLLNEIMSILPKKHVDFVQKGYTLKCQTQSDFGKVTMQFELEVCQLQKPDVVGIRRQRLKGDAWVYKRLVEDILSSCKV
Chain of Ephrin type-A receptor 8 (Homo sapiens) (P29322 whole entry, the tested form may be a part): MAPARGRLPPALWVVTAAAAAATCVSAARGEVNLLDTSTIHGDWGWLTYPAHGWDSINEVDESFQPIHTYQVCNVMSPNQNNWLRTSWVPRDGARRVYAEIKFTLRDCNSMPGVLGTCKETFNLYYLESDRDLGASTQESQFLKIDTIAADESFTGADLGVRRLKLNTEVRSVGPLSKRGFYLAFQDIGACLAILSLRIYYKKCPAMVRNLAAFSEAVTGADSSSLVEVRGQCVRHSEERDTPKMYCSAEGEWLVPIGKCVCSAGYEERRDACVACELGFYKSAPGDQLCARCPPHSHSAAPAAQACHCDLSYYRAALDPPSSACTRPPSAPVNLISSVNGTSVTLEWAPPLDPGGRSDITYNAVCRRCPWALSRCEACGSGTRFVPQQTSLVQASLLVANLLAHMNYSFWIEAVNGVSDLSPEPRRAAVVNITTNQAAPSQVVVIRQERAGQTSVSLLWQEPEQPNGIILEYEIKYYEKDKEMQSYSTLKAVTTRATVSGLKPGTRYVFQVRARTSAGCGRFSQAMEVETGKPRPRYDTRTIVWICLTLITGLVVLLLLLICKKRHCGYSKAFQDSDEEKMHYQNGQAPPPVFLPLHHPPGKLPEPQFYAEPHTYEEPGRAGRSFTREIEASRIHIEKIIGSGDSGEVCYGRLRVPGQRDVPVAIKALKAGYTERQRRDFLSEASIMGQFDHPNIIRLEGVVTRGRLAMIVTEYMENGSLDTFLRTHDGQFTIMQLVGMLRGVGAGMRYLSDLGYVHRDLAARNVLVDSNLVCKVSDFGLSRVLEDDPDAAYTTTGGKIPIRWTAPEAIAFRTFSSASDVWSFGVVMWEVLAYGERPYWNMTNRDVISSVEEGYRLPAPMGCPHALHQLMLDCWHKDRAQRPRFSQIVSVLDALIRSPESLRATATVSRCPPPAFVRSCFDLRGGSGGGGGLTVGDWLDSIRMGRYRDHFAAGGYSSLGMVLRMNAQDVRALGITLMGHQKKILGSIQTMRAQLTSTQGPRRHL
Chain of Phosphatidylinositol 4,5-bisphosphate 3-kinase catalytic subunit alpha isoform (Homo sapiens), P42336 [E545A] (P42336 whole entry E545A, the tested form may be a part, canonical isoform): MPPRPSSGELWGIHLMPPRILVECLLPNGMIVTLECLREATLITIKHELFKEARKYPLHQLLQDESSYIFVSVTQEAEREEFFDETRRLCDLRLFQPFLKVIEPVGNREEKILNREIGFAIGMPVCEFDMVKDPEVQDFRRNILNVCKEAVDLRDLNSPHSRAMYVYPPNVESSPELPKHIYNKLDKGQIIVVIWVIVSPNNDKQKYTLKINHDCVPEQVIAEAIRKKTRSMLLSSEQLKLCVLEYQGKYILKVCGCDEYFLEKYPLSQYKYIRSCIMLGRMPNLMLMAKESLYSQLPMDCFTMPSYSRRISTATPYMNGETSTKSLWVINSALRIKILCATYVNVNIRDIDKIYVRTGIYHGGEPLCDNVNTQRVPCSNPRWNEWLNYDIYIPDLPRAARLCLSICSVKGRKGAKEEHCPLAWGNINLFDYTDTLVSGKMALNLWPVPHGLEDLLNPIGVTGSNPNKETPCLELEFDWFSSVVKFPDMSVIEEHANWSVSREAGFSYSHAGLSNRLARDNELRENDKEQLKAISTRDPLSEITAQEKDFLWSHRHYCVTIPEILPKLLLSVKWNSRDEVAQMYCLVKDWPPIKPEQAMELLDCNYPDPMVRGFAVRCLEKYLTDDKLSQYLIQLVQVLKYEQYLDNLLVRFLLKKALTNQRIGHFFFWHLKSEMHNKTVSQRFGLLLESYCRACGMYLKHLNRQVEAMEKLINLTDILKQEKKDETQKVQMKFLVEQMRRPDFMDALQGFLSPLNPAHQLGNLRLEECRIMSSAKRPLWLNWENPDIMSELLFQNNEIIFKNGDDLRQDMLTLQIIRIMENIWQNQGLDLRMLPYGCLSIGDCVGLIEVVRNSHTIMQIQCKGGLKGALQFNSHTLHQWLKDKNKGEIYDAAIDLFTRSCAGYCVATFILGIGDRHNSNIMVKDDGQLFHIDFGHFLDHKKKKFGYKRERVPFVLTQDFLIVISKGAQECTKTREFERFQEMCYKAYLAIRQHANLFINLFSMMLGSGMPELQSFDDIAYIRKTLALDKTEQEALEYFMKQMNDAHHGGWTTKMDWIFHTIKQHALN
Chain of Phosphatidylinositol 3-kinase catalytic subunit type 3 (Homo sapiens) (Q8NEB9 whole entry, the tested form may be a part): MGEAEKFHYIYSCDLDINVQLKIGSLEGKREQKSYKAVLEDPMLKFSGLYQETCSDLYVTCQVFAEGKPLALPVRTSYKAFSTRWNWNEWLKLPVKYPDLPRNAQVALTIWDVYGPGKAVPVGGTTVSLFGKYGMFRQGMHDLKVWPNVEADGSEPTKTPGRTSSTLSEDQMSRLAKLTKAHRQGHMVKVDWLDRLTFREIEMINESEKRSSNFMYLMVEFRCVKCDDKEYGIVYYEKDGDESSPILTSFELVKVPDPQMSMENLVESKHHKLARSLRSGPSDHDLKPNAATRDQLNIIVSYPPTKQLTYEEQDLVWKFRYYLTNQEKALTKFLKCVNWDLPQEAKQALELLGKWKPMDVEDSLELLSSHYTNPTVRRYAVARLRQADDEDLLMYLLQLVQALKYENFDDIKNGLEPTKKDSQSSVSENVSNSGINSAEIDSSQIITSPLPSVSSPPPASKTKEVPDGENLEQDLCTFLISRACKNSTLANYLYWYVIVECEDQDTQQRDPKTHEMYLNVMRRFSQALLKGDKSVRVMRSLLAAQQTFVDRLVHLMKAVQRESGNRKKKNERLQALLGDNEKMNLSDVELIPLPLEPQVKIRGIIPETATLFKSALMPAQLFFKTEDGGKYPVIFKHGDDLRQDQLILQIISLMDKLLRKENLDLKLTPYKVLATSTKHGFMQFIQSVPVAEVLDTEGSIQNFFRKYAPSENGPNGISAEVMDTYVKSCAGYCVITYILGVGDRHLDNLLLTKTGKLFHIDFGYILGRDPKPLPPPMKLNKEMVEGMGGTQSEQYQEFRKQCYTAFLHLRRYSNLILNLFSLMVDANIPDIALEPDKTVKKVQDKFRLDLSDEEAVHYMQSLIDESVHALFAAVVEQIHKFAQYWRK

C=CC(=O)Nc1ccc(C(=O)Nc2ccc(Nc3ncc4c(n3)N(C)c3ccc(C)cc3C(=O)N4C)cc2)cc1
Activity [1]: 100% | Activity [2]: 100% | Activity [3]: 97% | Activity [4]: 78% | Activity [5]: 67% | Activity [6]: 100% | Activity [7]: 97% | Activity [8]: 90% | Activity [9]: 100% | Activity [10]: 100% | Activity [11]: 90% | Activity [12]: 99% | Activity [13]: 97% | Activity [14]: 77% | Activity [15]: 92% | Activity [16]: 100% | Activity [17]: 100% | Activity [18]: 100% | Activity [19]: 100% | Activity [20]: 93% | Activity [21]: 94% | Activity [22]: 95% | Activity [23]: 91% | Activity [24]: 78% | Activity [25]: 100%

CCC(=O)Nc1ccc(C(=O)Nc2ccc(Nc3ncc4c(n3)N(C)c3ccc(C)cc3C(=O)N4C)cc2)cc1
Activity [1]: 82% | Activity [2]: 92% | Activity [3]: 78% | Activity [4]: 93% | Activity [5]: 86% | Activity [6]: 3.5% | Activity [7]: 80% | Activity [8]: 86% | Activity [9]: 81% | Activity [10]: 90% | Activity [11]: 100% | Activity [12]: 100% | Activity [13]: 100% | Activity [14]: 67% | Activity [15]: 88% | Activity [16]: 89% | Activity [17]: 94% | Activity [18]: 85% | Activity [19]: 100% | Activity [20]: 94% | Activity [21]: 86% | Activity [22]: 87% | Activity [23]: 80% | Activity [24]: 100% | Activity [25]: 74%
